Experiments:
Putative nitroreductase [1] = biological target: T1, Putative nitroreductase (Staphylococcus saprophyticus subsp. saprophyticus (strain ATCC 15305 / DSM20229 / NCIMB 8711 / NCTC 7292 / S-41), UniProt Q4A0P1); test: Substrate activity at Staphylococcus saprophyticus nitroreductase expressed in Escherichia coli assessed as retention time […] at 100 uM by HPLC analysis (0 to 5 mins at 20 % ACN, 15 to 22 min at 80% ACN, 27-32 AT 20% ACN); type: ADME
T1 sequence (Q4A0P1 whole entry): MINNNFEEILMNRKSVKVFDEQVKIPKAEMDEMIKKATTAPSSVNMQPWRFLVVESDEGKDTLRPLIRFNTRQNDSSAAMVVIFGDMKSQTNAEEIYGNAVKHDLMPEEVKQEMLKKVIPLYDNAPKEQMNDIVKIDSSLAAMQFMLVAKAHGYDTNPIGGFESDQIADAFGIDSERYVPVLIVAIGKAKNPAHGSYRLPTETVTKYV

[2] = biological target: T2, Staphylococcus saprophyticus nitroreductase (Staphylococcus saprophyticus subsp. saprophyticus (strain ATCC 15305 / DSM20229 / NCIMB 8711 / NCTC 7292 / S-41), UniProt Q4A0P1); test: Substrate activity at Staphylococcus saprophyticus nitroreductase expressed in Escherichia coli assessed as half life […] at 100 uM by HPLC analysis (0 to 5 mins at 20 % ACN, 15 to 22 min at 80% ACN, 27-32 AT 20% ACN); type: ADME
T2 sequence (Q4A0P1 whole entry): T1 sequence (Q4A0P1 whole entry)

PC-3 [3] = test: Cytotoxicity in human PC3 cells assessed as reduction in cell viability at 180 nM measured after 48 hrs by SRB assay; type: cell-based; conditions: pc-3, 48 h, 0.18 µM
Summary of the method: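 They were exposed for 48 h to prodrug alone at 180 nM final, without enzyme or NADH, with 25 mM Tris-HCl as vehicle control. Cells were fixed with 12.5% TCA for 1 h at 4 °C, stained with 0.4% SRB and read at 492 nm as % cell survival, in triplicate.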

PC-3 [4] = test: Cytotoxicity against human PC3 cells assessed as reduction in cell viability measured after 48 hrs in presence of Staphylococcus saprophyticus nitroreductase and NADH by SRB assay; type: cell-based; conditions: PC-3, 48 h
Summary of the method: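 Prodrug at 180, 18 or 1.8 nM was premixed with Ssap-NtrB (31 µg/mL final) and NADH (600 µM final; 900 µM for CB1954) in 25 mM Tris-HCl pH 7.5, then added for 48 h under aerobic conditions. Cells were fixed with 12.5% TCA, stained with SRB and read at 492 nm, in triplicate.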

[5] = Cytotoxicity against human Hep3B cells assessed as cell viability at 9 to 150 uM measured after 48 hrs by MTT assay relative to control; type: cell-based, Hep 3B2; conditions: read-out: Activity
Summary of the method: (§1)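 Hep3B and HUVEC cells were grown in high-glucose medium with 10% heat-inactivated FBS and 2 mM glutamine at 37 °C in 5% CO2. Cells were seeded at 5x10^4 per well and left 24 h to attach. They were then exposed for 48 h to 150, 75, 39, 19 and 9 µM, with 1% DMSO as vehicle control. Viability was read by MTT at 550 nm as (OD sample/OD control)×100.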

[6] = Cytotoxicity against human HUVEC cells assessed as cell viability at 9 to 150 uM measured after 48 hrs by MTT assay relative to control; type: cell-based; conditions: read-out: Activity; summary of the method: as §1
[7] = Cytotoxicity against human PC3 cells assessed as cell viability at 9 to 150 uM measured after 48 hrs by MTT assay relative to control; type: cell-based, PC-3; conditions: read-out: Activity
Summary of the method: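 They were treated for 48 h at 9, 18, 39, 78 and 150 µM, with 1% DMSO as vehicle control. Viability was read by MTT at 550 nm.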

Putative nitroreductase [8] = biological target: T1, Putative nitroreductase; test: Substrate activity at Staphylococcus saprophyticus nitroreductase expressed in Escherichia coli assessed as retention time in the presence of NADPH at 100 uM by HPLC analysis (0 to 5 mins at 20% ACN, 25 to 35 min at 80% ACN, 40 to 45 min at 20% ACN); type: ADME
[9] = biological target: T2, Staphylococcus saprophyticus nitroreductase; test: Substrate activity at Staphylococcus saprophyticus nitroreductase expressed in Escherichia coli assessed as half life […] at 100 uM by HPLC analysis (0 to 5 mins at 20% ACN, 25 to 35 min at 80% ACN, 40 to 45 min at 20% ACN); type: ADME
Putative nitroreductase [10] = biological target: T1, Putative nitroreductase; test: Prodrug conversion assessed Staphylococcus saprophyticus nitroreductase expressed in Escherichia coli-mediated (4-aminophenyl)(piperidin-1-yl)methanone metabolite formation by measuring retention time in presence of FDH cofactor regeneration system at 100 uM by HPLC analysis; type: ADME
Summary of the method: (§2)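 This was a coupled regeneration reaction: 100 µM substrate in Tris/Cl pH 7.5 with 5–15% DMSO, plus 100 µM NADH, 10 µM NAD+, 0.1 mg/mL BSA, 200 µM sodium formate, 30 µg/mL Ssap-NtrB and 30 µg/mL Candida methylica FDH, at 25 °C. Aliquots were taken over time, quenched 1:1 with cold acetonitrile and analysed by C18 HPLC using program II (20→80→20% ACN). Peak areas were read at 254 and 340 nm.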

Putative nitroreductase [11] = biological target: T1, Putative nitroreductase; test: Prodrug conversion assessed Staphylococcus saprophyticus nitroreductase expressed in Escherichia coli-mediated PP (4-(hydroxyamino)phenyl)(piperidin-1-yl)methanone metabolite formation by measuring retention time in presence of FDH cofactor regeneration system at 100 uM by HPLC analysis; type: ADME; summary of the method: as §2
Putative nitroreductase [12] = biological target: T1, Putative nitroreductase; test: Prodrug conversion assessed Staphylococcus saprophyticus nitroreductase expressed in Escherichia coli-mediated PP (4-(hydroxyamino)phenyl)(piperidin-1-yl)methanone metabolite formation by measuring retention time of metabolite at 100 uM incubated for 15 mins by HPLC analysis; type: ADME; conditions: 0.25 h
Summary of the method: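 Recombinant Ssap-NtrB, Ni-column purified, was used at 2.5 µg/mL. Substrate at 100 µM was reacted with 200 µM NADH in 25 mM Tris/Cl pH 7.5 with 10% DMSO at 25 °C for 15 min. The reaction was stopped 1:1 with cold acetonitrile and run on C18 RP-HPLC at 1 mL/min with a 20–80% ACN gradient. Peaks were detected at 254 and 340 nm.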

[13] = Solubility of the compound in 15% DMSO; type: physicochemical
Hep 3B2 = test: Cytotoxicity against human Hep3B cells assessed as reduction in cell viability measured after 48 hrs by MTT assay; type: cell-based; summary of the method: as §1
Putative nitroreductase [14] = biological target: T1, Putative nitroreductase; test: Substrate activity at Staphylococcus saprophyticus nitroreductase expressed in Escherichia coli assessed as retention time […] at 111 uM by HPLC analysis (0 to 5 mins at 20 % ACN, 15 to 22 min at 80% ACN, 27-32 AT 20% ACN); type: ADME
Putative nitroreductase [15] = biological target: T1, Putative nitroreductase; test: Substrate activity at Staphylococcus saprophyticus nitroreductase expressed in Escherichia coli assessed as retention time in the presence of NADPH at 111 uM by HPLC analysis (0 to 5 mins at 20% ACN, 25 to 35 min at 80% ACN, 40 to 45 min at 20% ACN); type: ADME
[16] = biological target: T2, Staphylococcus saprophyticus nitroreductase; test: Substrate activity at Staphylococcus saprophyticus nitroreductase expressed in Escherichia coli assessed as half life in the presence of NADPH at 111 uM by HPLC analysis (0 to 5 mins at 20% ACN, 25 to 35 min at 80% ACN, 40 to 45 min at 20% ACN); type: ADME
Putative nitroreductase [17] = biological target: T1, Putative nitroreductase; test: Substrate activity at Staphylococcus saprophyticus nitroreductase expressed in Escherichia coli assessed as retention time […] at 150 uM by HPLC analysis (0 to 5 mins at 20 % ACN, 15 to 22 min at 80% ACN, 27-32 AT 20% ACN); type: ADME
[18] = biological target: T2, Staphylococcus saprophyticus nitroreductase; test: Substrate activity at Staphylococcus saprophyticus nitroreductase expressed in Escherichia coli assessed as half life […] at 150 uM by HPLC analysis (0 to 5 mins at 20 % ACN, 15 to 22 min at 80% ACN, 27-32 AT 20% ACN); type: ADME
[19] = biological target: T3, Escherichia coli nitroreductase nfsB (oxygen-insensitive NAD(P)H nitroreductase) (Escherichia coli K-12, UniProt P38489); test: Substrate activity at Escherichia coli nitroreductase nfsB assessed as Km using NADH as cofactor in Tris-Cl buffer at pH 7.5 by spectrophotometric method; type: ADME
T3 sequence (P38489 whole entry): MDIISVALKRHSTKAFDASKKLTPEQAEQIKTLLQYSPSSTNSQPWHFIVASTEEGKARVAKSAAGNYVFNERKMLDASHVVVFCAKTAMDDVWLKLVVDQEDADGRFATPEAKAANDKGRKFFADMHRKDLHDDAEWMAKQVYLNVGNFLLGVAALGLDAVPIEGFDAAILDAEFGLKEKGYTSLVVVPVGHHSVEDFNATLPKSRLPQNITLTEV

[20] = biological target: T4, Oxygen-insensitive NAD(P)H nitroreductase (Escherichia coli K-12, UniProt P38489); test: Substrate activity at Escherichia coli nitroreductase nfsB assessed as ratio of Kcat/Km using NADH as cofactor in Tris-Cl buffer at pH 7.5 by spectrophotometric method; type: ADME
T4 sequence (P38489 whole entry): T3 sequence (P38489 whole entry)

Putative nitroreductase [21] = biological target: T1, Putative nitroreductase; test: Substrate activity at Staphylococcus saprophyticus nitroreductase assessed as Kcat using NADPH as cofactor in presence of Tris-Cl buffer at pH 7.5 by spectrophotometric method; type: ADME
Summary of the method: (§3)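 Michaelis–Menten parameters for recombinant Ssap-NtrB were measured spectrophotometrically at 25 °C in 25 mM Tris-Cl buffer pH 7.5 containing 5% DMSO as cosolvent.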

[22] = biological target: T2, Staphylococcus saprophyticus nitroreductase; test: Substrate activity at Staphylococcus saprophyticus nitroreductase assessed as Km using NADPH as cofactor in presence of Tris-Cl buffer at pH 7.5 by spectrophotometric method; type: ADME; summary of the method: as §3
Putative nitroreductase [23] = biological target: T1, Putative nitroreductase; test: Substrate activity at Staphylococcus saprophyticus nitroreductase assessed as ratio of Kcat/Km using NADPH as cofactor in presence of Tris-Cl buffer at pH 7.5 by spectrophotometric method; type: ADME; summary of the method: as §3
[24] = biological target: T4, Oxygen-insensitive NAD(P)H nitroreductase; test: Substrate activity at Escherichia coli nitroreductase nfsB assessed as ratio of Kcat/Km up to 80 mM using NADH as cofactor relative to CB1954/NfsB; type: ADME

| SMILES | Retention_time (Putative nitroreductase [1]) [min] | half-life [2] [min] | Activity (PC-3 [3]) | IC50 (PC-3 [4]) [µM] | viability at 48 h, up to 150 µM [5] [%] | viability at 48 h, up to 150 µM [6] [%] | viability at 48 h, up to 150 µM [7] [%] | solubility [13] | also measured |
| --- | --- | --- | --- | --- | --- | --- | --- | --- | --- |
| O=C(c1ccc([N+](=O)[O-])cc1)N1CCCCC1 | 18.22 | < 90 | Non-Toxic | 0.00181 | > 80 | > 80 | > 80 | Soluble | Retention_time (Putative nitroreductase [8]): 17.81 min; half-life at 100 µM [9]: < 1.2 min; Retention_time (Putative nitroreductase [10]): 22.3 min; Retention_time (Putative nitroreductase [11]): 14 min; Retention_time (Putative nitroreductase [12]): 15.99 min |
| CCCCN(CCCC)c1c([N+](=O)[O-])cc(C(=O)Nc2ccc([N+](=O)[O-])cc2)cc1[N+](=O)[O-] |  |  |  |  | < 50 | < 50 | < 50 |  | IC50 (Hep 3B2): 30.9 µM; Retention_time (Putative nitroreductase [14]): 26.5 min; Retention_time (Putative nitroreductase [15]): 31.96 min; half-life [16]: < 93.6 min |
| CC(=O)Nc1cc([N+](=O)[O-])cc([N+](=O)[O-])c1 |  |  | Non-Toxic | 10.7 | > 80 | > 80 | > 80 |  | Retention_time (Putative nitroreductase [17]): 14.4 min; half-life [18]: < 6 min |
| NC(=O)c1cc(N(CCCl)CCCl)c([N+](=O)[O-])cc1[N+](=O)[O-] |  |  |  |  |  |  |  |  | Km [19]: 2500 µM; Kcat/Km [20]: 10560 M⁻¹ s⁻¹; Kcat (Putative nitroreductase [21]): 0.8 s⁻¹; Km [22]: 82.4 µM; Kcat/Km (Putative nitroreductase [23]): 9350 M⁻¹ s⁻¹; fold change (FC) [24]: 1.89 |
| O=C(c1ccc([N+](=O)[O-])cc1)N1CCOCC1 | 15.17 | < 15 | Non-Toxic | 0.00181 | > 80 | > 80 | > 80 | Soluble | Retention time (Putative nitroreductase [12]): 16 min |
